PRMT1 FP inh: PRMT1 methyltransferase inhibitors, primary screen, biochemical, fluorescence polarization | Protein arginine N-methyltransferase 1 (Homo sapiens), Q99873 | recombinant PRMT1, activity-based probe fluorescence polarization | inhibition, % at 2.79 µM | hit rate 1.3% among 370,000;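 active means inhibition above about 21% made by adding two undisclosed values, limit read from the data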
LEDGF integ inh: blockers of LEDGF/p75-dependent integrase strand transfer – biochemical, TR-FRET, high throughput, primary screen; HIV-1 integrase (with human LEDGF/p75); TR-FRET IN-LEDGF/p75 DNA integration, Eu/Cy5; inhibition, % at 3.7 µM; hit rate 0.64% among 370,000; AID 743269, 2014;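 active means inhibition above the screen-wide mean plus 3 SD, cut at about 13% in these data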;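 further: signal is the Cy5 over europium emission ratio at 671 and 618 nm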
UHRF1 binding: UHRF1 methylated DNA binding inhibitors, primary screen, counter-screen for MBD2 inhibitor project, biochemical, TR-FRET, human UHRF1, single concentration. E3 ubiquitin-protein ligase UHRF1 (Homo sapiens), Q96T88. UHRF1 binding to methylated oligo. inhibition, % at 4.4 µM. hit rate 0.75% among 370,000; in the data active means inhibition above about 21%;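 further: UHRF1 SRA domain binding a hemimethylated CpG hairpin DNA probe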
TDP2 absorb: human TDP2 enzyme inhibitors, primary screen, biochemical, epi absorbance, recombinant enzyme | Tyrosyl-DNA phosphodiesterase 2 (Homo sapiens), O95551 | T5PNP hydrolysis, p-nitrophenol absorbance 415 nm | inhibition, % at 12.8 µM | hit rate 0.34% among 370,000 | AID 720702, 2013;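 active means inhibition above the mean of all tested compounds plus 3 SD, set per campaign, cut at about 25% in these data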
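System: recombinant human TDP2 / Amount: 120 nM TDP2 per well / Also added: 5 mM T5PNP chromogenic substrate / Doses: 12.8 µM single point, 1% DMSO / Incubation: 2 h at 37 °C / Detection: p-Nitrophenol epi absorbance / Evaluation: % inhibition relative to enzyme-containing and enzyme-free wells / Repeats: singlicate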
MBD2 inh: inhibitors of MBD2 binding to methylated DNA, primary screen, biochemical, TR-FRET, DNA-binding domain, human. Methyl-CpG-binding domain protein 2 (Homo sapiens), Q9UBB5. MBD2 binding to methylated oligonucleotide. inhibition, % at 4.4 µM. hit rate 0.31% among 370,000. AID 686964, 2013; in the data active means inhibition above about 13%
SIAE inh: human SIAE inhibitors, primary screen, biochemical, fluorescence polarization, FP-Rh probe, 1536-well HTS | inhibition, % at 9.66 µM | SIAE FP-Rh probe binding | hit rate 0.69% among 370,000;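 active means inhibition above a cutoff: mean of compounds within the control limits plus 3 SD of those, cut at about 17% in these data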
Target sequence (Q9HAT2 whole entry, looked up): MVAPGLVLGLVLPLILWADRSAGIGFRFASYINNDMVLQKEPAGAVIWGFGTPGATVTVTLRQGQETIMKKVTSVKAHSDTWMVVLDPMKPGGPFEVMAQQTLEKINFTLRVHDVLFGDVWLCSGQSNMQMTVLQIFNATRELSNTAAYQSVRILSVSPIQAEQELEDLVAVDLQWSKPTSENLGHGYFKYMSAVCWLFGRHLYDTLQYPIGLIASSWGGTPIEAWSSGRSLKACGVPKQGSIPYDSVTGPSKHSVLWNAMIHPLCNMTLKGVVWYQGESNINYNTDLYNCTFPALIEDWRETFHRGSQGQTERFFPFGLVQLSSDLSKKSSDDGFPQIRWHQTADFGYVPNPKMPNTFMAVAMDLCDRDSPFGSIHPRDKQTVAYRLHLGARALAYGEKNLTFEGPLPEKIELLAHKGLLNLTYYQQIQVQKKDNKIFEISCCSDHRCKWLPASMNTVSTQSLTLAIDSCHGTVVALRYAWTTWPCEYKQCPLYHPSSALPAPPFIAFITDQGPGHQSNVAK
TDP2 confirm: human TDP2 enzyme inhibitors, retest, confirmation, biochemical, epi absorbance, recombinant enzyme; absorbance read-out; inhibition, % at 12.8 µM; hit rate 22% among 1,100; shares compounds with TDP2 absorb; in the data active means inhibition above about 25%
Numbers stand for hits; . = inactive; / = not tested or not shown. Only some compounds are listed: those with a hit (about 3.3% of all), similar ones and a draw of the others.

SMILES	PRMT1 FP inh	LEDGF integ inh	UHRF1 binding	TDP2 absorb	MBD2 inh	SIAE inh	TDP2 confirm
O=C(Nc1c(-c2ccc3c(c2)OCO3)[nH][nH]c1=O)c1ccc2c(c1)OCO2	.	.	.	48	.	.	67
C[C@@H](CO)NC(=O)[C@H]1O[C@@H](n2ccc(=O)[nH]c2=O)[C@H](O)[C@@H]1O	.	.	.	.	.	.	/
CN1CC=C(c2ccc(C(F)(F)F)cc2)N(c2ccccc2)C1=O	.	.	.	.	.	.	/
S=C(Nc1ccc2nc(-c3ccccn3)c(-c3ccccn3)nc2c1)N1CCOCC1	.	26	.	31	.	.	.
CCCCn1c(N)c(N(CC)C(=O)CSc2nnnn2-c2cc(C)ccc2C)c(=O)[nH]c1=O	.	.	.	.	.	.	/
Cc1c(-c2ccc(/C=N/NC(=O)C(=O)Nc3ccccc3F)o2)cccc1[N+](=O)[O-]	.	.	.	.	.	.	/
O=C(Nc1c(-c2ccc(Cl)cc2)[nH][nH]c1=O)c1ccc(Br)cc1	.	.	.	38	.	.	.
COC(=O)[C@]12C[C@H](CC(=O)N3CCCC3)C(=O)N(Cc3ccco3)C1=C[C@H](C(C)C)O[C@@H]2C1CC1	.	.	.	.	.	.	/
O=S(=O)(NCC1CCCO1)c1ccccc1 (stereo not drawn)	.	.	.	.	.	.	/
CN1C2CCC1CC(N(CCc1ccccc1)C(=O)c1ccc(Cl)cc1)C2 (stereo not drawn)	.	.	.	28	.	.	.
Cc1cccc(C)c1NC(=O)Cn1nnc(-c2ccncc2)n1	.	.	.	.	.	.	/
CCOC(=O)C(=O)N/N=C/c1cccc(Br)c1	.	.	.	25	.	.	.
CCOc1ccc(N2CC(C(=O)N3CCN(C(=O)c4ccco4)CC3)CC2=O)cc1 (stereo not drawn)	.	.	.	26	.	.	.
Cc1ccc(NS(=O)(=O)c2ccc(C(=O)NCC(c3ccco3)N(C)C)cc2)cc1 (stereo not drawn)	.	.	.	.	.	.	/
O=S(=O)(c1ccc(-c2ccon2)s1)N1CCCC1	.	.	.	26	.	.	.
O=C1Nc2c(Cl)cc(Cl)cc2C1=O	.	.	.	49	.	.	54
O=S1(=O)c2ccc(Br)cc2OC[C@H](Cc2ccccc2)N1Cc1cn(CCC2OCCO2)nn1	.	.	.	.	.	.	/
O=C(NN=Cc1c(O)ccc2ccccc12)c1ccncc1	.	.	.	.	.	.	/
C[C@H](O)[C@@H]1CN2CCc3ccc(-c4ccc5c(c4)OCO5)cc3[C@@H]2C[C@@H]1N(C)Cc1cc(Cl)cc(Cl)c1	.	.	.	.	.	.	/
O=C(Nc1ccc(Oc2ccsc2C(=O)O)cc1)c1ccccc1	.	.	.	.	.	.	/
CC(=O)N1CCN(C(=O)C2CCCN(C(=O)c3ccc4c(c3)NC(=O)CS4)C2)CC1 (stereo not drawn)	.	.	.	.	.	.	/
CCOc1cccc(OCCCCn2cnc3ccccc3c2=O)c1	.	.	.	25	.	.	.
O=C(Cc1ccccc1)NN1C(=O)/C(=C/c2ccc(C(=O)O)cc2)SC1=S	.	.	.	26	.	.	.
COC(=O)[C@H](C(C)C)N1Cc2nnn(CC3CCCCC3)c2-c2ccccc2S1(=O)=O	.	.	.	.	.	.	/
Cc1c(C(=O)N/N=C/c2ccccc2Cl)[nH][nH]c1=O	.	.	.	.	.	.	/
SMILES	PRMT1 FP inh	LEDGF integ inh	UHRF1 binding	TDP2 absorb	MBD2 inh	SIAE inh	TDP2 confirm
N#CC1=C(N)Oc2n[nH]c(-c3cccs3)c2C1c1cccs1 (stereo not drawn)	.	.	.	29	.	.	.
O=C(Nc1c(-c2ccccc2)[nH][nH]c1=O)c1cccc(C(F)(F)F)c1	.	.	.	26	.	.	.
O=C(Nc1c(-c2ccccc2)[nH][nH]c1=O)c1ccccc1	.	.	.	35	.	.	.
CC1CCN(C(=O)Cn2c(SCC(=O)Nc3nccs3)nc3ccccc32)CC1	.	.	.	30	.	.	.
CCOC(=O)c1cc2c(ccn2C)n1Cc1cc(C)ccc1C	.	.	.	.	.	.	/
Cc1ccc2nc(-c3ccc(NC(=O)CSc4nnc(Cc5cccs5)n4C)cc3)sc2c1	.	.	.	.	.	.	/
COc1cccc(N2CCN(Cc3cccnc3)CC2)c1	.	.	.	31	.	.	.
CC(C)(C)[C@H](NC(=O)c1cc(Cl)cc(Cl)c1)C(=O)N1CCC[C@H]1C(=O)N[C@H](C#N)CC(=O)O	.	.	.	.	.	.	/
COc1cccc2[nH]c(C(=O)NC(C)c3ccccc3)cc12 (stereo not drawn)	.	.	.	.	.	.	/
CC(=O)c1ccc(NC(=O)N2CCc3ccccc3C2)cc1	.	.	.	27	.	.	.
O=[N+]([O-])c1ccc(Nc2ccccc2)c2nonc12	.	.	.	26	.	.	.
CCN(CC)S(=O)(=O)c1ccc2oc(SCC(=O)Nc3cc(C)on3)nc2c1	.	.	.	41	.	.	.
N=C1C(=O)OCC1c1ccccc1NC(=O)Nc1ccccc1 (stereo not drawn)	.	.	.	.	.	.	/
CSc1nc2ccsc2c(=O)n1-c1ccccn1	.	.	.	60	.	.	.
Cn1c(=O)c(=O)n(C)c2cc(S(=O)(=O)N3CCN(Cc4ccc5c(c4)OCO5)CC3)ccc21	.	.	.	.	.	.	/
CN(C)C(CNC(=O)c1ccc(NS(=O)(=O)c2ccc(F)cc2)cc1)c1ccco1 (stereo not drawn)	.	.	.	27	.	.	.
O=C(O)c1ccc(/C=C2/SC(=S)N(Cc3ccccc3)C2=O)cc1	.	.	.	.	.	.	/
CC(=O)c1c(C)[nH]c(C(=O)NCCc2ccc(Cl)cc2)c1C	.	.	.	.	.	.	/
O=C(CN1C(=O)CCS(=O)(=O)c2ccccc21)NCCc1ccccc1	.	.	.	26	.	.	.
O=C1C[C@@H](c2ccccc2)N=C2N(CC3CC3)C/C(=C/c3ccccc3)N12	.	.	.	.	.	.	/
Cc1ccccc1NC(=O)CN1CCN(C)CC1	.	.	.	36	.	.	.

Source: PubChem BioAssay (The Scripps Research Institute Molecular Screening Center)
